CRFBP-R2 agonist = agonists of human CRF-binding protein/CRF-R2 receptor complex; activation, % at 13.2 µM; 350,000 compounds, 0.46% hits; HEK293 CRF-R2/CRF-BP, calcium dye fluorescence (FLIPR); percent of saturating CRF peptide response;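 active means activation of at least 50%, plus an integration ratio under a set limit after plate pattern correction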
OXTR potentiate = human OXTR potentiation; 320,000 compounds, 0.061% hits; activation, % at 3 µM; AID 2445; CHO-OTR cells, Fluo-8 calcium fluorescence, potentiator mode; 0% = oxytocin EC15, 100% = EC100;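 active means activation above that plate's cutoff, the mean activation of tested compounds plus 3 SD, cut at about 6.6% in these data, passing the limit was not always enough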
Target sequence (P30559 whole entry, looked up): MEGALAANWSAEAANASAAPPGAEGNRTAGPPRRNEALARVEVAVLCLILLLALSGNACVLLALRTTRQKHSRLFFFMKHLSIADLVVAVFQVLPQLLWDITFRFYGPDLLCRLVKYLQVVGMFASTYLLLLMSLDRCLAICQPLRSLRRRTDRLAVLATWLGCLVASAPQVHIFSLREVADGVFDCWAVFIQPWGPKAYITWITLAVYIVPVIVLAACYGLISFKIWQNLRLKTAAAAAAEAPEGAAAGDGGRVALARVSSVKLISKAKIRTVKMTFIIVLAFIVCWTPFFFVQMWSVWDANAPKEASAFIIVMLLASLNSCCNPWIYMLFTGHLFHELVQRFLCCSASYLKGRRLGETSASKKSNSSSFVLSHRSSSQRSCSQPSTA
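Replication – single well per compound, singlicate · Assay system – CHO cell line stably expressing human OTR · Timing – 6 min pre-incubation, 100 s read · Measure – normalized max/min fluorescence ratio, % activation · Doses – 3.0 µM, one dose · Detection – Fluo-8 calcium dye fluorescence · Probe or stimulus – oxytocin near EC15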
TRPML3 ag = activates the human TRPML3 channel; Q8TDD5; HEK293 TRPML3-YFP, Fluo-8 calcium fluorescence; 100% = the carbachol control signal; activation, % at 3 µM; 220,000 compounds, 0.29% hits;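 active means activation above its plate's cutoff, the mean activation of the plate's test wells plus 3 SD, cut at about 12% in these data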
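Test system – HEK293 line with stable expression of human TRPML3-YFP channel · Control set – carbachol 87 µM final as high control (100%), DMSO as low control (0%) · Signal – Fluo-8 calcium dye fluorescence, ex 470-495, em 515-575 nm · Incubation – 1-h 37 °C dye load, 5-s basal, 120-s post-compound reads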
OXTR ag = activates the human oxytocin receptor | AID 2435 | CHO-OTR cells, Fluo-8 calcium fluorescence; normalized: DMSO 0%, oxytocin 100% | P30559 | activation, % at 3 µM | 320,000 compounds, 0.32% hits;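 active means activation above the mean of all tested compounds plus 3 SD, cutoff set per screening run, cut at about 20% in these data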;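 further: peak over basal fluorescence ratio from a 100 s FLIPR kinetic read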
V1R ag counter = activates human V1a receptor in oxytocin agonist counter-screen; P37288; CHO-V1R cells, Fluo-8 calcium fluorescence, agonist mode; 0% DMSO, 100% 3 nM vasopressin; activation, % at 3 µM; 320,000 compounds, 0.25% hits; AID 2797;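 active means activation above the mean activation of all tested compounds plus 3 SD, per screening run, cut at about 20% in these data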;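 further: signal is peak over basal fluorescence ratio across a 100 second FLIPR read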
TRPN1 ag = activates the zebrafish TRPN1 channel. HEK293 zebrafish TRPN1-YFP, Fluo-8 calcium fluorescence; 100% = response to 87 µM carbachol. activation, % at 3 µM. AID 1424. 220,000 compounds, 0.18% hits;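 active means activation above its plate's cutoff, the mean activation of test wells on that plate plus 3 SD, cut at about 19% in these data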
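Assay system: Zebrafish TRPN1-YFP in HEK293 cells | Incubation: Dye loading 1 h at 37 °C, then 30 min room temperature | Measured by: Kinetic Fluo-8 fluorescence, ex 470-495, em 515-575 nm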
Numbers stand for hits. Most compounds without a hit are left out; they make up all but 0.85% or so of the library.

What do the screens show for `Cc1ccc(OCCC(=O)OCC(=O)Nc2ccc(C)cc2Cl)cc1`?
CRFBP-R2 agonist: inactive; OXTR potentiate: inactive; OXTR ag: inactive; V1R ag counter: inactive

How did CN(CC(=O)Nc1cccc(F)c1)C(=O)c1ccc(N2CCCCC2)c([N+](=O)[O-])c1 do in these assays?
CRFBP-R2 agonist: inactive; OXTR potentiate: inactive; OXTR ag: inactive; V1R ag counter: inactive

What do the screens show for `CCOCCn1c(SCC(=O)OCc2ccccc2)nc2c1c(=O)[nH]c(=O)n2C`?
CRFBP-R2 agonist: 55.7; OXTR potentiate: inactive; OXTR ag: inactive; V1R ag counter: inactive

How did O=C(C[C@H]1C[C@H](C(=O)N2CCOCC2)[C@@]2(CCC3CCCC3)c3[nH]c4ccc(Cl)cc4c3CCN2C1=O)NCCN1CCOCC1 do in these assays?
CRFBP-R2 agonist: 88

Results for O=C(O)c1cc2c(cc1Br)OCCCO2 ?
CRFBP-R2 agonist: inactive; OXTR potentiate: inactive; TRPML3 ag: inactive; OXTR ag: inactive; V1R ag counter: inactive; TRPN1 ag: 19.2

Results for COc1ccc(C2C(C#N)=C(N)Oc3cc(O)ccc32)cc1OC (configuration not stated) ?
CRFBP-R2 agonist: inactive; OXTR potentiate: inactive; TRPML3 ag: inactive; OXTR ag: inactive; V1R ag counter: inactive; TRPN1 ag: inactive

How did Cc1ccc(C)c(Cn2nnc(C(=O)Nc3ccc4c(c3)OCCO4)c2N)c1 do in these assays?
CRFBP-R2 agonist: inactive; OXTR potentiate: inactive; OXTR ag: 39.2; V1R ag counter: 29.4

How did COc1ccc(CN(C2CCCCC2C)S(=O)(=O)c2ccc(S(=O)(=O)N(C)C)cc2)cc1OC (configuration not stated) do in these assays?
CRFBP-R2 agonist: 148; OXTR potentiate: inactive; TRPML3 ag: 145; OXTR ag: inactive; V1R ag counter: inactive; TRPN1 ag: 39

How did C#CCOCCOCCOCCNc1nc(N2CCN(C(=O)CCCCCCCCCCNC(=O)[C@H]([C@@H](C)CC)n3cc(CCCCCN)nn3)CC2)nc(N2CCN(C(=O)CCCCCCCCCCNC(=O)[C@@H]([C@H](C)CC)n3cc(CCCCCN)nn3)CC2)n1 do in these assays?
OXTR potentiate: inactive; OXTR ag: inactive; V1R ag counter: 27.0

Results for COC(=O)C1=C(C)N(Cc2ccccc2)C(=NCC(C)C)N[C@H]1c1cccc(C(F)(F)F)c1 ?
CRFBP-R2 agonist: inactive; OXTR potentiate: inactive; OXTR ag: inactive; V1R ag counter: inactive

Results for Clc1ccc(C(c2cccs2)N2CCNCC2)cc1 (configuration not stated) ?
CRFBP-R2 agonist: inactive

Results for COc1ccc(/C=C2/SC(=O)NC2=O)cc1 ?
CRFBP-R2 agonist: inactive; OXTR potentiate: inactive; TRPML3 ag: inactive; OXTR ag: inactive; V1R ag counter: inactive; TRPN1 ag: inactive

How did CCN(CC)S(=O)(=O)c1ccc(N2CCCCC2)c(NC(=O)/C(C#N)=C/c2ccc(OC)cc2)c1 do in these assays?
CRFBP-R2 agonist: inactive; OXTR potentiate: inactive; TRPML3 ag: inactive; OXTR ag: inactive; V1R ag counter: inactive; TRPN1 ag: inactive

Results for Cc1cccc(CCN2CCN=C2Nc2ccccc2)c1 ?
CRFBP-R2 agonist: 56; OXTR potentiate: inactive; OXTR ag: inactive; V1R ag counter: inactive

Results for O=C(Nc1ccc(N2CCN(c3ccc(C(F)(F)F)cn3)CC2)nc1)c1cccs1 ?
CRFBP-R2 agonist: inactive; OXTR potentiate: inactive; TRPML3 ag: inactive; OXTR ag: inactive; V1R ag counter: inactive; TRPN1 ag: inactive

What do the screens show for `Cc1ccc2c(CC(=O)NCC(=O)Nc3c(C)cccc3C)coc2c1`?
CRFBP-R2 agonist: inactive; OXTR potentiate: inactive; OXTR ag: inactive; V1R ag counter: inactive

Results for Cc1cc(=O)[nH]c(SCC(=O)Nc2ccc(Br)cc2)c1C#N ?
CRFBP-R2 agonist: 67; OXTR potentiate: inactive; TRPML3 ag: inactive; OXTR ag: inactive; V1R ag counter: inactive; TRPN1 ag: inactive

What do the screens show for `CCCc1nnc(NC(=O)Cn2c(=O)oc3cc(Br)ccc32)s1`?
CRFBP-R2 agonist: 79.3; OXTR potentiate: inactive; TRPML3 ag: inactive; OXTR ag: 33.6; V1R ag counter: 32.3; TRPN1 ag: inactive

How did COc1ccc(C(=O)N[C@H](C(=O)Nc2cccc(S(=O)(=O)N3CCOCC3)c2)C(C)C)cc1 do in these assays?
CRFBP-R2 agonist: inactive

How did COC(=O)[C@@]12CCCCN1[C@H](c1ccc(-c3cc(C(C)=O)cs3)cc1)[C@H]1C(=O)N(C)C(=O)[C@H]12 do in these assays?
CRFBP-R2 agonist: inactive; OXTR potentiate: inactive; OXTR ag: inactive; V1R ag counter: inactive

Results for Cc1nn(C)c(C)c1N1C(=O)c2cccc3c(N)ccc(c23)C1=O ?
CRFBP-R2 agonist: 330.5; OXTR potentiate: inactive; TRPML3 ag: 92.8; OXTR ag: 108.5; V1R ag counter: 127.9; TRPN1 ag: 130.6

Results for COc1ccc(-c2cc(C(F)(F)F)c3c(N)c(C(=O)NCCSC)sc3n2)cc1 ?
CRFBP-R2 agonist: 66.3; OXTR potentiate: inactive; OXTR ag: inactive; V1R ag counter: inactive

How did Cc1cccc(C=Nc2ccc3c4c(cccc24)CC3)c1O do in these assays?
CRFBP-R2 agonist: inactive; OXTR potentiate: inactive; TRPML3 ag: inactive; OXTR ag: inactive; V1R ag counter: 25; TRPN1 ag: inactive

What do the screens show for `C=CCn1c(Oc2ccccc2)nc2c1c(=O)n(C)c(=O)n2C`?
CRFBP-R2 agonist: 106; OXTR potentiate: inactive; TRPML3 ag: inactive; OXTR ag: inactive; V1R ag counter: inactive; TRPN1 ag: inactive

What do the screens show for `COc1ccc(C(CNC(=O)c2ccc(-c3nc4ccccc4s3)o2)N2CCCC2)cc1` (configuration not stated)?
CRFBP-R2 agonist: inactive; OXTR potentiate: inactive; OXTR ag: inactive; V1R ag counter: inactive

What do the screens show for `CCN(CC)S(=O)(=O)c1ccc(SCC(=O)c2c(N)n(C3CC3)c(=O)[nH]c2=O)nc1`?
CRFBP-R2 agonist: inactive

How did Cc1ccc(Cl)cc1NC(=O)CC(O)(C(F)(F)F)C(F)(F)F do in these assays?
CRFBP-R2 agonist: inactive; OXTR potentiate: inactive; TRPML3 ag: 13.1; OXTR ag: inactive; V1R ag counter: inactive; TRPN1 ag: 19.9

Results for CCn1c(=O)c(C(=O)NNC(=O)c2ccccc2F)c(O)c2ccccc21 ?
CRFBP-R2 agonist: 100; OXTR potentiate: inactive; OXTR ag: 28; V1R ag counter: 52

What do the screens show for `COc1ccc(CNCc2ccco2)cc1OCc1ccccc1`?
CRFBP-R2 agonist: inactive; OXTR potentiate: inactive; TRPML3 ag: inactive; OXTR ag: inactive; V1R ag counter: inactive; TRPN1 ag: inactive

Results for COc1cc(C2C(C#N)=C(N)Oc3cc(N(C)C)ccc32)cc2c1OCO2 (configuration not stated) ?
CRFBP-R2 agonist: 157.8; OXTR potentiate: inactive; TRPML3 ag: inactive; OXTR ag: inactive; V1R ag counter: inactive; TRPN1 ag: inactive

What do the screens show for `Nc1c(C(=O)C2CC2)sc2nc(-c3ccccc3)cc(C(F)(F)F)c12`?
CRFBP-R2 agonist: 237.8; OXTR potentiate: inactive; TRPML3 ag: inactive; OXTR ag: inactive; V1R ag counter: inactive; TRPN1 ag: inactive

High-throughput results (PubChem)
